Measurements taken from PMC6045484 (ACS Omega, 2018).
In brackets after ≈: the same amount, converted by molar mass.

Key:
P. falciparum (D6) = experiment: in vitro antimalarial activity, plasmodial LDH; format: cell-based, Plasmodium falciparum
P. falciparum (W2) = experiment: in vitro antimalarial activity, plasmodial LDH; format: cell-based, Plasmodium falciparum
Procedure, shortened: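 P. falciparum-infected erythrocytes (2% parasitemia, 2% hematocrit) in RPMI 1640 with 10% human serum and 60 μg/mL amikacin. Exposed to test compound dilutions for 72 h at 37 °C under 90% N2/5% O2/5% CO2. LDH measured with Malstat reagent (30 min, room temperature), then NBT/PES for 1 h in the dark, stopped with 5% acetic acid, read at 650 nm. IC50 from dose-response curves.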

[1] = system: SK-MEL, KB, BT-549, SK-OV-3, VERO and LLC-PK1 cells; experiment: cytotoxicity, neutral red uptake assay; format: cell-based, mammalian; settings: highest test concentration 4760 ng/mL
Procedure, shortened: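 Cells seeded at 25 000/well and allowed 24 h to reach confluence. Test compound was then added and incubated 48 h. Viable cells were counted by a modified neutral red uptake method. The panel was four human cancer lines and two noncancerous mammalian kidney lines. Doxorubicin served as positive control and DMSO as negative control.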

[2] = system: P. berghei (sensitive strain); experiment: blood-schizontocidal activity against P. berghei infection in mice; format: in vivo, Plasmodium berghei; settings: Swiss mice
Procedure, shortened: (§1)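 Swiss mice of either sex (about 15–20 g, same age), six per group, inoculated intraperitoneally on day 0 with 1 × 10^7 infected erythrocytes from a donor mouse. Oral test compound at 100, 50, 25 or 10 mg/kg, CQ diphosphate (10 mg/kg/day × 4) or vehicle started 4 h later, on D0 to D+3. Giemsa tail-blood smears on D+4 and D+7. Curative: parasites eliminated, no relapse, all mice surviving to D+60.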

[3] = system: multidrug-resistant P. yoelii nigeriensis; experiment: blood-schizontocidal activity against P. yoelii nigeriensis infection in mice; format: in vivo, Plasmodium yoelii nigeriensis; settings: Swiss mice
Procedure, shortened: as §1

[4] = system: L. donovani promastigotes; experiment: in vitro antileishmanial activity, alamarBlue assay; format: cell-based, Leishmania donovani; settings: Leishmania donovani, 48 h
C. albicans ATCC90028 = experiment: in vitro antifungal activity; format: cell-based, Candida albicans
Procedure, shortened: (§2)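 Modified NCCLS broth method in Sabouraud dextrose. Inoculum set by OD630 to 1.5 × 10^3 CFU/mL. Test compound serially diluted in 20% DMSO/saline, duplicate wells, up to 20 μg/mL. Incubated 70–74 h at 35 °C; 530 nm read before and after. IC50 is 50% growth inhibition; MIC is no detectable growth. MFC from clear wells subcultured on agar. Amphotericin B control.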

C. neoformans ATCC90113 = experiment: in vitro antifungal activity; format: cell-based, Cryptococcus neoformans
Procedure, shortened: as §2

A. fumigatus ATCC 90906 = experiment: in vitro antifungal activity; format: cell-based, Aspergillus fumigatus
Procedure, shortened: as §2

SA (ATCC29213) = experiment: in vitro antibacterial activity; format: cell-based; settings: Staphylococcus aureus
Procedure, shortened: (§3)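 Test compound serially diluted in 20% DMSO/saline and plated in duplicate, up to 20 μg/mL. Inoculum in cation-adjusted Mueller–Hinton broth, pH 7.3, set by OD630 to 5 × 10^5 CFU/mL. Incubated 16–20 h at 35 °C; 530 nm read before and after. IC50 is 50% growth inhibition; MIC is no detectable growth. MBC from clear wells subcultured on agar. Ciprofloxacin control.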

MRSA (ATCC33591) = experiment: in vitro antibacterial activity; format: cell-based, methicillin-resistant Staphylococcus aureus
Procedure, shortened: as §3

[5] = system: M. intracellulare (ATCC23068); experiment: in vitro antibacterial activity, modified alamarBlue procedure; format: cell-based, Mycobacterium intracellulare
Procedure, shortened: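 Modified alamarBlue microplate method. Test compound serially diluted in 20% DMSO/saline, duplicate wells, up to 20 μg/mL. Inoculum 2.0 × 10^6 CFU/mL in Middlebrook 7H9 with OADC, pH 7.3, containing 5% alamarBlue. Incubated 70–74 h at 37 °C, 10% CO2; fluorescence 544ex/590em read before and after. MIC: no blue-to-pink change. MBC by subculturing blue wells on agar. Ciprofloxacin control.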

C. glabrata ATCC90030 = experiment: in vitro antifungal activity; format: cell-based, Candida glabrata
Procedure, shortened: as §2

C. krusei ATCC6258 = experiment: in vitro antifungal activity; format: cell-based, Candida krusei
Procedure, shortened: as §2

[6] = highest test concentration 20 μg/mL
[7] = methicillin-resistant S. aureus, highest test concentration 20 μg/mL

Compound: CCCCCCCCOc1c(OC)cc(NC(C)CCCN)c2nc(C(C)(C)C)ccc12 (stereo not shown) [compound 49, N^4-(2-tert-Butyl-6-methoxy-5-(octyloxy)quinolin-8-yl)pentane-1,4-diamine]
- IC50 (P. falciparum (D6); Plasmodium falciparum, D6, 72 h, read-out: P. falciparum (D6) IC50): 0.053 µg/mL (≈ 0.119 µM)
- IC50 (P. falciparum (W2); Plasmodium falciparum, W2, 72 h, read-out: P. falciparum (W2) IC50, CQ-resistant W2 strain, 72 h): 0.04 µg/mL (≈ 0.0902 µM)
- cytotoxicity CTX [1]: NC (NC, not cytotoxic up to 4760 ng/mL (4.76 μg/mL))
- P. berghei blood-schizontocidal activity (mice cured/treated) ([2]; 10 mg/kg/day × 4, oral): active (4/6)
- P. berghei blood-schizontocidal activity (mice cured/treated) ([2]; 25 mg/kg/day × 4, oral): curative (6/6)
- P. berghei blood-schizontocidal activity (mice cured/treated) ([2]; 50 mg/kg/day × 4, oral): curative (6/6)
- P. berghei blood-schizontocidal activity (mice cured/treated) ([2]; 100 mg/kg/day × 4, oral): curative (6/6)
- P. yoelii nigeriensis blood-schizontocidal activity (mice cured/treated) ([3]; 25 mg/kg/day × 4, oral): inactive (0/6)
- P. yoelii nigeriensis blood-schizontocidal activity (mice cured/treated) ([3]; 50 mg/kg/day × 4, oral): active (3/6)
- P. yoelii nigeriensis blood-schizontocidal activity (mice cured/treated) ([3]; 100 mg/kg/day × 4, oral): active (4/6)
- IC50 ([4]; read-out: L. donovani IC50, promastigotes, 48 h): 5.2 µg/mL (≈ 11.7 µM)
- IC90 ([4]; read-out: L. donovani IC90, promastigotes, 48 h): > 40 µg/mL
- IC50 (C. albicans ATCC90028; Candida albicans, ATCC90028, read-out: C. albicans IC50): 7.44 µg/mL (≈ 16.8 µM)
- MFC (C. albicans ATCC90028; Candida albicans, ATCC90028, read-out: C. albicans MFC): 10 µg/mL (≈ 22.5 µM)
- MIC (C. albicans ATCC90028; Candida albicans, ATCC90028, read-out: C. albicans MIC): 10 µg/mL (≈ 22.5 µM)
- IC50 (C. neoformans ATCC90113; Cryptococcus neoformans, ATCC90113, read-out: C. neoformans IC50): 2.15 µg/mL (≈ 4.85 µM)
- MFC (C. neoformans ATCC90113; Cryptococcus neoformans, ATCC90113, read-out: C. neoformans MFC): 5 µg/mL (≈ 11.3 µM)
- MIC (C. neoformans ATCC90113; Cryptococcus neoformans, ATCC90113, read-out: C. neoformans MIC): 5 µg/mL (≈ 11.3 µM)
- IC50 (A. fumigatus ATCC 90906; Aspergillus fumigatus, ATCC90906, read-out: A. fumigatus IC50): > 20 µg/mL
- MFC (A. fumigatus ATCC 90906; Aspergillus fumigatus, ATCC90906, read-out: A. fumigatus MFC): > 20 µg/mL
- MIC (A. fumigatus ATCC 90906; Aspergillus fumigatus, ATCC90906, read-out: A. fumigatus MIC): > 20 µg/mL
- IC50 (SA (ATCC29213); ATCC29213, read-out: IC50 (concentration that affords 50% growth inhibition), SA): 3.4 µg/mL (≈ 7.66 µM)
- MBC (SA (ATCC29213); ATCC29213, read-out: MBC (minimum bactericidal concentration), SA): 10 µg/mL (≈ 22.5 µM)
- MIC (SA (ATCC29213); ATCC29213, read-out: MIC, SA): 5 µg/mL (≈ 11.3 µM)
- MIC (MRSA (ATCC33591); Staphylococcus aureus, ATCC33591|MRSA, read-out: MIC, MRSA): 5 µg/mL (≈ 11.3 µM)
- IC50 ([5]; Mycobacterium intracellulare, ATCC23068, read-out: IC50 (concentration that affords 50% growth inhibition), M. intracellulare): 7.43 µg/mL (≈ 16.7 µM)
- MBC ([5]; Mycobacterium intracellulare, ATCC23068, read-out: MBC (minimum bactericidal concentration), M. intracellulare): 20 µg/mL (≈ 45.1 µM)
- MIC ([5]; Mycobacterium intracellulare, ATCC23068, read-out: MIC, M. intracellulare): 10 µg/mL (≈ 22.5 µM)

Compound: CCCCCCCCOc1c(OC)cc(NC(C)CCCNC(=O)C(N)CCCCN)c2nc(C(C)(C)C)ccc12 (stereo not shown) [compound 117, 2,6-Diamino-N-(4-(2-tert-butyl-6-methoxy-5-(octyloxy)quinolin-8-lamino)pentyl)-hexanamide]
- P. falciparum (D6) IC50 (P. falciparum (D6); CQ-sensitive D6 strain, 72 h): NA (NA, not active)
- P. falciparum (W2) IC50 (P. falciparum (W2); CQ-resistant W2 strain, 72 h): NA (NA, not active)
- cytotoxicity CTX [1]: NC (NC, not cytotoxic up to 4760 ng/mL (4.76 μg/mL))
- C. albicans IC50 (C. albicans ATCC90028): NA (NA, no activity at the highest test concentration of 20 μg/mL)
- C. albicans MFC (C. albicans ATCC90028): NA (NA, no activity at the highest test concentration of 20 μg/mL)
- C. albicans MIC (C. albicans ATCC90028): NA (NA, no activity at the highest test concentration of 20 μg/mL)
- C. glabrata IC50 (C. glabrata ATCC90030): NA (NA, no activity at the highest test concentration of 20 μg/mL)
- C. glabrata MFC (C. glabrata ATCC90030): NA (NA, no activity at the highest test concentration of 20 μg/mL)
- C. glabrata MIC (C. glabrata ATCC90030): NA (NA, no activity at the highest test concentration of 20 μg/mL)
- C. krusei IC50 (C. krusei ATCC6258): NA (NA, no activity at the highest test concentration of 20 μg/mL)
- C. krusei MFC (C. krusei ATCC6258): NA (NA, no activity at the highest test concentration of 20 μg/mL)
- C. krusei MIC (C. krusei ATCC6258): NA (NA, no activity at the highest test concentration of 20 μg/mL)
- C. neoformans IC50 (C. neoformans ATCC90113): 11.92 µg/mL
- C. neoformans MFC (C. neoformans ATCC90113): >20 µg/mL
- C. neoformans MIC (C. neoformans ATCC90113): >20 µg/mL
- A. fumigatus IC50 (A. fumigatus ATCC 90906): NA (NA, no activity at the highest test concentration of 20 μg/mL)
- A. fumigatus MFC (A. fumigatus ATCC 90906): NA (NA, no activity at the highest test concentration of 20 μg/mL)
- A. fumigatus MIC (A. fumigatus ATCC 90906): NA (NA, no activity at the highest test concentration of 20 μg/mL)
- IC50 (concentration that affords 50% growth inhibition), SA (SA (ATCC29213); [6]): NA (NA, no activity at the highest test concentration of 20 μg/mL)
- MBC (minimum bactericidal concentration), SA (SA (ATCC29213); [6]): NA (NA, no activity at the highest test concentration of 20 μg/mL)
- MIC, SA (SA (ATCC29213); [6]): NA (NA, no activity at the highest test concentration of 20 μg/mL)
- IC50 (concentration that affords 50% growth inhibition), MRSA (MRSA (ATCC33591); [7]): NA (NA, no activity at the highest test concentration of 20 μg/mL)
- MBC (minimum bactericidal concentration), MRSA (MRSA (ATCC33591); [7]): NA (NA, no activity at the highest test concentration of 20 μg/mL)
- MIC, MRSA (MRSA (ATCC33591); [7]): NA (NA, no activity at the highest test concentration of 20 μg/mL)
- IC50 (concentration that affords 50% growth inhibition), M. intracellulare [5, 6]: NA (NA, no activity at the highest test concentration of 20 μg/mL)
- MBC (minimum bactericidal concentration), M. intracellulare [5, 6]: NA (NA, no activity at the highest test concentration of 20 μg/mL)
- MIC, M. intracellulare [5, 6]: NA (NA, no activity at the highest test concentration of 20 μg/mL)
